In brackets after ≈: the same amount, converted by molar mass.
Assays:
Assay type in all cases: functional
Staphylococcus aureus [1] = assay: Antimicrobial activity against multidrug-resistant Staphylococcus aureus H.C. 21036 isolate after 20 hrs by twofold serial dilution technique; conditions: H.C. 21036, 20 h
Outline: (§1)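 Twofold serial dilution MIC in agar plates against Gram-positive strains and multidrug-resistant clinical isolates. Inoculum applied was 10⁵ CFU/plate. Plates with culture medium plus DMSO served as negative control. MIC was read after incubation at 35 °C for 20 h.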

Enterococcus faecalis [2] = assay: Antimicrobial activity against Enterococcus faecalis UFPEDA 138 after 20 hrs by twofold serial dilution technique; conditions: UFPEDA 138, 20 h
Outline: (§2)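 MIC was determined by twofold serial dilution. Bacteria were tested in plates at 10⁵ CFU/plate and read after 20 h. C. albicans was tested in tubes at 10³ CFU/tube and read after 48 h. All incubations were at 35 °C. Medium plus DMSO served as the negative control.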

Micrococcus luteus [3] = assay: Antimicrobial activity against Micrococcus luteus UFPEDA 06 after 20 hrs by twofold serial dilution technique; conditions: UFPEDA 06, 20 h; outline: as §2
NCI-H292 [4] = assay: Cytotoxicity against human NCI-H292 cells at 1.25 ug/mL after 72 hrs by MTT assay; conditions: NCI-H292, 72 h, read-out: GI
Outline: (§3)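 MTT antiproliferative assay. Cells were diluted to 10⁵ cells/mL in 96-well plates and preincubated for 24 h at 37 °C in humid 5% CO₂. Compounds or vincristine (reference) were then added. Formazan was dissolved and OD read at 540 nm, compared with medium-only control cells. Run in triplicate.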

Staphylococcus aureus [5] = assay: Antimicrobial activity against Staphylococcus aureus UFPEDA 01 at 300 ug/disk after 24 hrs by disk diffusion method; conditions: UFPEDA 01, 24 h, read-out: IZ
Outline: (§4)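 Preliminary screen by disk diffusion. Paper disks (6 mm) holding 300 µg of compound were placed on agar plates inoculated with a standardized microbial suspension. DMSO-only disks served as negative controls. A mean inhibition zone below 7 mm was scored as no sensitivity. Values are means, n = 3.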

Staphylococcus aureus [6] = assay: Antimicrobial activity against multidrug-resistant Staphylococcus aureus H.C. 21141 isolate after 20 hrs by twofold serial dilution technique; conditions: H.C. 21141, 20 h; outline: as §1
Enterococcus faecalis [7] = assay: Antimicrobial activity against multidrug-resistant Enterococcus faecalis H.C. 21752 isolate after 20 hrs by twofold serial dilution technique; conditions: H.C. 21752, 20 h; outline: as §1
Staphylococcus aureus [8] = assay: Antimicrobial activity against multidrug-resistant Staphylococcus aureus H.C. 20794 isolate after 20 hrs by twofold serial dilution technique; conditions: H.C. 20794, 20 h; outline: as §1
[9] = tested on: Mycolicibacterium smegmatis; assay: Antimicrobial activity against Mycobacterium smegmatis UFPEDA 71 after 20 hrs by twofold serial dilution technique; conditions: UFPEDA 71, 20 h; outline: as §2
Serratia marcescens = assay: Antimicrobial activity against Serratia marcescens UFPEDA 398 at 300 ug/disk after 24 hrs by disk diffusion method; conditions: UFPEDA 398, 24 h, read-out: IZ; outline: as §4
Candida albicans [10] = assay: Antimicrobial activity against Candida albicans UFPEDA 1007 after 48 hrs by twofold serial dilution technique; conditions: UFPEDA 1007, 48 h; outline: as §2
Staphylococcus aureus [11] = assay: Antimicrobial activity against multidrug-resistant Staphylococcus aureus H.C. 20981 isolate after 20 hrs by twofold serial dilution technique; conditions: H.C. 20981, 20 h; outline: as §1
Candida albicans [12] = assay: Antimicrobial activity against Candida albicans UFPEDA 1007 at 300 ug/disk after 48 hrs by disk diffusion method; conditions: UFPEDA 1007, 48 h, read-out: IZ; outline: as §4
NCI-H292 [13] = assay: Cytotoxicity against human NCI-H292 cells at 5 ug/mL after 72 hrs by MTT assay; conditions: NCI-H292, 72 h, read-out: GI; outline: as §3
Staphylococcus aureus [14] = assay: Antimicrobial activity against multidrug-resistant Staphylococcus aureus H.C. 20905 isolate after 20 hrs by twofold serial dilution technique; conditions: H.C. 20905, 20 h; outline: as §1
Enterococcus faecalis [15] = assay: Antimicrobial activity against multidrug-resistant Enterococcus faecalis H.C. 24708 isolate after 20 hrs by twofold serial dilution technique; conditions: H.C. 24708, 20 h; outline: as §1
Bacillus subtilis [16] = assay: Antimicrobial activity against Bacillus subtilis UFPEDA 16 after 20 hrs by twofold serial dilution technique; conditions: UFPEDA 16, 20 h; outline: as §2
Enterococcus faecalis [17] = assay: Antimicrobial activity against Enterococcus faecalis UFPEDA 138 at 300 ug/disk after 24 hrs by disk diffusion method; conditions: UFPEDA 138, 24 h, read-out: IZ; outline: as §4
Micrococcus luteus [18] = assay: Antimicrobial activity against Micrococcus luteus UFPEDA 06 at 300 ug/disk after 24 hrs by disk diffusion method; conditions: UFPEDA 06, 24 h, read-out: IZ; outline: as §4
Bacillus subtilis [19] = assay: Antimicrobial activity against Bacillus subtilis UFPEDA 16 at 300 ug/disk after 24 hrs by disk diffusion method; conditions: UFPEDA 16, 24 h, read-out: IZ; outline: as §4
HEp-2 [20] = assay: Cytotoxicity against human Hep2 cells at 2.5 ug/mL after 72 hrs by MTT assay; conditions: HEp-2, 72 h, read-out: GI; outline: as §3
[21] = tested on: Mycolicibacterium smegmatis; assay: Antimicrobial activity against Mycobacterium smegmatis UFPEDA 71 at 300 ug/disk after 24 hrs by disk diffusion method; conditions: UFPEDA 71, 24 h, read-out: IZ; outline: as §4
Staphylococcus [22] = assay: Antimicrobial activity against coagulase-negative Staphylococcus H.A.M. 278 isolate after 20 hrs by twofold serial dilution technique; conditions: H.A.M. 278, 20 h; outline: as §2
NCI-H292 [23] = assay: Cytotoxicity against human NCI-H292 cells at 2.5 ug/mL after 72 hrs by MTT assay; conditions: NCI-H292, 72 h, read-out: GI; outline: as §3
HEp-2 [24] = assay: Cytotoxicity against human Hep2 cells at 10 ug/mL after 72 hrs by MTT assay; conditions: HEp-2, 72 h, read-out: GI; outline: as §3
Staphylococcus [25] = assay: Antimicrobial activity against coagulase-negative Staphylococcus H.A.M. 338 isolate after 20 hrs by twofold serial dilution technique; conditions: H.A.M. 338, 20 h; outline: as §2
Enterococcus faecalis [26] = assay: Antimicrobial activity against multidrug-resistant Enterococcus faecalis H.C. 21944 isolate after 20 hrs by twofold serial dilution technique; conditions: H.C. 21944, 20 h; outline: as §1
Escherichia coli = assay: Antimicrobial activity against Escherichia coli UFPEDA 224 at 300 ug/disk after 24 hrs by disk diffusion method; conditions: UFPEDA 224, 24 h, read-out: IZ; outline: as §4
Enterococcus faecalis [27] = assay: Antimicrobial activity against multidrug-resistant Enterococcus faecalis H.C. 24962 isolate after 20 hrs by twofold serial dilution technique; conditions: H.C. 24962, 20 h; outline: as §1
Staphylococcus aureus [28] = assay: Antimicrobial activity against multidrug-resistant Staphylococcus aureus H.C. 20489 isolate after 20 hrs by twofold serial dilution technique; conditions: H.C. 20489, 20 h; outline: as §1
NCI-H292 [29] = assay: Cytotoxicity against human NCI-H292 cells at 10 ug/mL after 72 hrs by MTT assay; conditions: NCI-H292, 72 h, read-out: GI; outline: as §3
Pseudomonas aeruginosa = assay: Antimicrobial activity against Pseudomonas aeruginosa UFPEDA 39 at 300 ug/disk after 24 hrs by disk diffusion method; conditions: UFPEDA 39, 24 h, read-out: IZ; outline: as §4
HEp-2 [30] = assay: Cytotoxicity against human Hep2 cells at 1.25 ug/mL after 72 hrs by MTT assay; conditions: HEp-2, 72 h, read-out: GI; outline: as §3
HEp-2 [31] = assay: Cytotoxicity against human Hep2 cells at 5 ug/mL after 72 hrs by MTT assay; conditions: HEp-2, 72 h, read-out: GI; outline: as §3
Staphylococcus aureus [32] = assay: Antimicrobial activity against Staphylococcus aureus UFPEDA 01 after 20 hrs by twofold serial dilution technique; conditions: UFPEDA 01, 20 h; outline: as §1

Compound: O=C1NC(=S)/C(=C/c2ccccc2Cl)S1
- MIC (Staphylococcus aureus [1]): 2 µg/mL (≈ 7.82 µM)
- MIC (Enterococcus faecalis [2]): 16 µg/mL (≈ 62.6 µM)
- MIC (Micrococcus luteus [3]): 16 µg/mL (≈ 62.6 µM)
- inhibition of growth at 1.25 µg/mL (NCI-H292 [4]): 10.6%
- zone of inhibition at 300 µg/disc (Staphylococcus aureus [5]): 25 mm
- MIC (Staphylococcus aureus [6]): 8 µg/mL (≈ 31.3 µM)
- MIC (Enterococcus faecalis [7]): 16 µg/mL (≈ 62.6 µM)
- MIC (Staphylococcus aureus [8]): 2 µg/mL (≈ 7.82 µM)
- MIC [9]: 16 µg/mL (≈ 62.6 µM)
- zone of inhibition at 300 µg/disc (Serratia marcescens): < 7 mm
- MIC (Candida albicans [10]): 32 µg/mL (≈ 125 µM)
- MIC (Staphylococcus aureus [11]): 4 µg/mL (≈ 15.6 µM)
- zone of inhibition at 300 µg/disc (Candida albicans [12]): 12 mm
- inhibition of growth at 5 µg/mL (NCI-H292 [13]): 34.2%
- MIC (Staphylococcus aureus [14]): 2 µg/mL (≈ 7.82 µM)
- MIC (Enterococcus faecalis [15]): 16 µg/mL (≈ 62.6 µM)
- MIC (Bacillus subtilis [16]): 16 µg/mL (≈ 62.6 µM)
- zone of inhibition at 300 µg/disc (Enterococcus faecalis [17]): 16 mm
- zone of inhibition at 300 µg/disc (Micrococcus luteus [18]): 18 mm
- zone of inhibition at 300 µg/disc (Bacillus subtilis [19]): 17 mm
- inhibition of growth at 2.5 µg/mL (HEp-2 [20]): -11.5%
- zone of inhibition at 300 µg/disc [21]: 20 mm
- MIC (Staphylococcus [22]): 32 µg/mL (≈ 125 µM)
- inhibition of growth at 2.5 µg/mL (NCI-H292 [23]): 19.9%
- inhibition of growth at 10 µg/mL (HEp-2 [24]): 21.1%
- MIC (Staphylococcus [25]): 8 µg/mL (≈ 31.3 µM)
- MIC (Enterococcus faecalis [26]): 32 µg/mL (≈ 125 µM)
- zone of inhibition at 300 µg/disc (Escherichia coli): < 7 mm
- MIC (Enterococcus faecalis [27]): 32 µg/mL (≈ 125 µM)
- MIC (Staphylococcus aureus [28]): 2 µg/mL (≈ 7.82 µM)
- inhibition of growth at 10 µg/mL (NCI-H292 [29]): 45%
- zone of inhibition at 300 µg/disc (Pseudomonas aeruginosa): < 7 mm
- inhibition of growth at 1.25 µg/mL (HEp-2 [30]): -11.3%
- inhibition of growth at 5 µg/mL (HEp-2 [31]): 5.97%
- MIC (Staphylococcus aureus [32]): 4 µg/mL (≈ 15.6 µM)

Compound: O=C1NC(=S)/C(=C/c2ccc(Cl)cc2Cl)S1
- MIC (Staphylococcus aureus [1]): 8 µg/mL (≈ 27.6 µM)
- MIC (Enterococcus faecalis [2]): 16 µg/mL (≈ 55.1 µM)
- MIC (Micrococcus luteus [3]): 8 µg/mL (≈ 27.6 µM)
- inhibition of growth at 1.25 µg/mL (NCI-H292 [4]): 12.1%
- zone of inhibition at 300 µg/disc (Staphylococcus aureus [5]): 23 mm
- MIC (Staphylococcus aureus [6]): 4 µg/mL (≈ 13.8 µM)
- MIC (Enterococcus faecalis [7]): 4 µg/mL (≈ 13.8 µM)
- MIC (Staphylococcus aureus [8]): 2 µg/mL (≈ 6.89 µM)
- MIC [9]: 4 µg/mL (≈ 13.8 µM)
- zone of inhibition at 300 µg/disc (Serratia marcescens): < 7 mm
- MIC (Candida albicans [10]): 32 µg/mL (≈ 110 µM)
- MIC (Staphylococcus aureus [11]): 2 µg/mL (≈ 6.89 µM)
- zone of inhibition at 300 µg/disc (Candida albicans [12]): 15 mm
- inhibition of growth at 5 µg/mL (NCI-H292 [13]): 29.3%
- MIC (Staphylococcus aureus [14]): 2 µg/mL (≈ 6.89 µM)
- MIC (Enterococcus faecalis [15]): 8 µg/mL (≈ 27.6 µM)
- MIC (Bacillus subtilis [16]): 2 µg/mL (≈ 6.89 µM)
- zone of inhibition at 300 µg/disc (Enterococcus faecalis [17]): 18 mm
- zone of inhibition at 300 µg/disc (Micrococcus luteus [18]): 24 mm
- zone of inhibition at 300 µg/disc (Bacillus subtilis [19]): 24 mm
- inhibition of growth at 2.5 µg/mL (HEp-2 [20]): 15.3%
- zone of inhibition at 300 µg/disc [21]: 19 mm
- MIC (Staphylococcus [22]): 4 µg/mL (≈ 13.8 µM)
- inhibition of growth at 2.5 µg/mL (NCI-H292 [23]): 14.7%
- inhibition of growth at 10 µg/mL (HEp-2 [24]): 24.8%
- MIC (Staphylococcus [25]): 2 µg/mL (≈ 6.89 µM)
- MIC (Enterococcus faecalis [26]): 4 µg/mL (≈ 13.8 µM)
- zone of inhibition at 300 µg/disc (Escherichia coli): < 7 mm
- MIC (Enterococcus faecalis [27]): 8 µg/mL (≈ 27.6 µM)
- MIC (Staphylococcus aureus [28]): 2 µg/mL (≈ 6.89 µM)
- inhibition of growth at 10 µg/mL (NCI-H292 [29]): 38.4%
- zone of inhibition at 300 µg/disc (Pseudomonas aeruginosa): < 7 mm
- inhibition of growth at 1.25 µg/mL (HEp-2 [30]): 6.83%
- inhibition of growth at 5 µg/mL (HEp-2 [31]): 20%
- MIC (Staphylococcus aureus [32]): 2 µg/mL (≈ 6.89 µM)
